Assay [1] is described as follows: Ratio of kinetic parameter Kcat to that of binding affinity towards adenosine deaminase KM. In short, it runs like this:
(§1)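 Calf intestinal mucosa adenosine deaminase (0.15 units) in pH 7.4 phosphate buffer (2 mL) at 25 °C, with substrate at 15-100 µM. Hydrolysis was followed by UV absorbance at 265 nm, and substrate concentration was derived from the absorbance change. Initial rates came from graphical fitting of concentration versus time.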

The target in assay [2] is T1, Adenosine deaminase (Bos taurus) (UniProt P56658).
T1 sequence (whole entry): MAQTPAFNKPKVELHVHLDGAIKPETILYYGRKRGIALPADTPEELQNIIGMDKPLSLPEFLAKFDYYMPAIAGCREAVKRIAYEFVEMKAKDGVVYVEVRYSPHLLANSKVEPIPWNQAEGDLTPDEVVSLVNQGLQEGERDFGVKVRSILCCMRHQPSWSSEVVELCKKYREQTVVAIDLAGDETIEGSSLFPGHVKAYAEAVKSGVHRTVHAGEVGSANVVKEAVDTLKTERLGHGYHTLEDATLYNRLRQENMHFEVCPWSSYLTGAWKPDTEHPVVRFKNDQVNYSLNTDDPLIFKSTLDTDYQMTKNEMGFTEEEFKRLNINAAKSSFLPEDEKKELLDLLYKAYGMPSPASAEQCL
Put plainly: Kinetic parameter Kcat of compound used as substrate for Adenosine deaminase was evaluated. In short, it runs like this:
as §1

As for `Nc1ncnc2c1ncn2[C@@H]1S[C@H](CO)C=C1F`, the k cat/Km in assay [1] was determined as 50000 M⁻¹ s⁻¹. The k cat in assay [2] stood at 0.94 s⁻¹.

Regarding `Nc1ncnc2c1ncn2[C@@H]1O[C@H](CO)[C@@H](O)[C@H]1O`, the k cat/Km in assay [1] is 3.1e+06 M⁻¹ s⁻¹. The k cat in assay [2] is 76.4 s⁻¹.

The record behind these values is ChEMBL document CHEMBL1135749, “Stereoselective synthesis and antiviral activity of D-2',3'-didehydro-2',3'-dideoxy-2'-fluoro-4'-thionucleosides” (J Med Chem, 2002).
